Experimental data published in ChEMBL document CHEMBL1268809, “Optimisation of 2-cyano-pyrimidine inhibitors of cathepsin K: improving selectivity over hERG” (Bioorg Med Chem Lett, 2010).
Converted amounts (≈) assume the structure as drawn.

What was measured:
[1] = target: Voltage-gated inwardly rectifying potassium channel KCNH2 (Homo sapiens, UniProt Q12809); experiment: Displacement of [3H] dofetilide from human ERG channel expressed in HEK293 cells; format: cell-based
[2] = Half life in plasma; format: ADME, cell-free
Cathepsin K = target: T1, Cathepsin K (Homo sapiens, UniProt P43235); experiment: Inhibition of human recombinant cathepsin K using Z-Phe-Arg-MCA substrate by fluorimetric assay
T1 sequence (P43235 whole entry): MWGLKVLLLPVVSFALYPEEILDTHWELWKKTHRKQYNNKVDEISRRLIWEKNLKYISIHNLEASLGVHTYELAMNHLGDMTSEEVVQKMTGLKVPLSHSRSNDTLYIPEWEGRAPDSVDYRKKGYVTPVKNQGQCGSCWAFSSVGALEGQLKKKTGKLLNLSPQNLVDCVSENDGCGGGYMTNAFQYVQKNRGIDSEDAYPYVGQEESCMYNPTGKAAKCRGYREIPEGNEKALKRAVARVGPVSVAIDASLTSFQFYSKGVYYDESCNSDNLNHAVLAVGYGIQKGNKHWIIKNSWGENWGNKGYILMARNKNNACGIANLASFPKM

Procathepsin L = Procathepsin L (Homo sapiens, UniProt P07711); experiment: Inhibition of human recombinant cathepsin L
Chain of Procathepsin L (P07711 whole entry): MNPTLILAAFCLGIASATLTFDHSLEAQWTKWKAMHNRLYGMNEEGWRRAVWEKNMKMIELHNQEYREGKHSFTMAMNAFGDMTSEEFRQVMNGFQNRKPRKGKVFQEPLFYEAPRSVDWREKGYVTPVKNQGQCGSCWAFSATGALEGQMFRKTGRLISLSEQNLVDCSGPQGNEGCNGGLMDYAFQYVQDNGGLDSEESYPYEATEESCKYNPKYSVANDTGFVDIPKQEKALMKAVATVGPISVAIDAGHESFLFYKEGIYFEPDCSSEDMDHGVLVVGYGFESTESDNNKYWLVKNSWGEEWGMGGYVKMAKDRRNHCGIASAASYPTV

[3] = Oral bioavailability in Beagle dog at 1.96 mg/kg; settings: in vivo
Cathepsin B = Cathepsin B (Homo sapiens, UniProt P07858); experiment: Inhibition of human recombinant cathepsin B
[4] = Oral bioavailability in Wistar rat at 10 mg/kg; format: ADME, organism-based; settings: in vivo
How it was run: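 Wistar rats were dosed iv at 2 mg/kg and po at 10 mg/kg. Oral bioavailability (F, %) was derived from the two routes.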

Cathepsin S = Cathepsin S (Homo sapiens, UniProt P25774); experiment: Inhibition of human recombinant cathepsin S
Chain of Cathepsin S (P25774 whole entry): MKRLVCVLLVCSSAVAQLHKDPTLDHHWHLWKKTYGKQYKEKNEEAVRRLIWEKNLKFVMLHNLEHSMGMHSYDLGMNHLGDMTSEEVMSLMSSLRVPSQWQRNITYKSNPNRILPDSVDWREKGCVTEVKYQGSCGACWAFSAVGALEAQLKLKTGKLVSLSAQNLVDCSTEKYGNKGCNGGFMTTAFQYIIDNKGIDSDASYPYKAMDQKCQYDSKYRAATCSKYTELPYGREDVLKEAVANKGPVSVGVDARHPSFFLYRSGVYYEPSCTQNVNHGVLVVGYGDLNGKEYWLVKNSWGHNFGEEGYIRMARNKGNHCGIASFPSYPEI

[5] = Oral bioavailability in cynomolgus monkey at 4.63 mg/kg; settings: in vivo
Cytochrome P450 2C19 = Cytochrome P450 2C19 (Homo sapiens, UniProt P33261); experiment: Inhibition of CYP2C19; format: ADME
Chain of Cytochrome P450 2C19 (P33261 whole entry): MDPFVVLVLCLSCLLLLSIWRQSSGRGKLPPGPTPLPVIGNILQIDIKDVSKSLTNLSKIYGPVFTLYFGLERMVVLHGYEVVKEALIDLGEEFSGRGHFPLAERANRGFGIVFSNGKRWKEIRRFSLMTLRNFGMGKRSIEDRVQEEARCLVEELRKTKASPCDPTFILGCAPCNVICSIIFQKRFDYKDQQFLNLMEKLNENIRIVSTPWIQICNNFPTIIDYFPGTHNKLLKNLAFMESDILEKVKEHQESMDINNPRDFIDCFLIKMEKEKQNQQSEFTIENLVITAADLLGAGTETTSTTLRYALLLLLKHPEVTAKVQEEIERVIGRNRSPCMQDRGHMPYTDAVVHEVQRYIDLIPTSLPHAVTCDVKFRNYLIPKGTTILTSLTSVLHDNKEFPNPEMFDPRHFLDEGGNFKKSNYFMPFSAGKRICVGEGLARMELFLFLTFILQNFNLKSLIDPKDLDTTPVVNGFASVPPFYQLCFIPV

Cytochrome P450 3A4 = Cytochrome P450 3A4 (Homo sapiens, UniProt P08684); experiment: Inhibition of CYP3A4; format: ADME
Chain of Cytochrome P450 3A4 (P08684 whole entry): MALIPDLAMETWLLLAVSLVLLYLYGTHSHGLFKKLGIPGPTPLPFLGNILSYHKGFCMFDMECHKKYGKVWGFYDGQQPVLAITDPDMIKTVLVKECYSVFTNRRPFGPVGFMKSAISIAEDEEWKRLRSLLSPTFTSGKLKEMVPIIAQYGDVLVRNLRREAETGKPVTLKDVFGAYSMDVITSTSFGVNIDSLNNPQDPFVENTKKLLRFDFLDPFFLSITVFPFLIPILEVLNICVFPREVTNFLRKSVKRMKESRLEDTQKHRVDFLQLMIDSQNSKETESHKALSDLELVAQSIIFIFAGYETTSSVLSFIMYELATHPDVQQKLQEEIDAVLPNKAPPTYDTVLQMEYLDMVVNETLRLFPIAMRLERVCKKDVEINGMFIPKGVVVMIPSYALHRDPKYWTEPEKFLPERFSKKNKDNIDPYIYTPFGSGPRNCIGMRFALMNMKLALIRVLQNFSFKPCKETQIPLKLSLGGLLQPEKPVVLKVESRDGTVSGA

Cytochrome P450 2C9 = Cytochrome P450 2C9 (Homo sapiens, UniProt P11712); experiment: Inhibition of CYP2C9; format: ADME
Chain of Cytochrome P450 2C9 (P11712 whole entry): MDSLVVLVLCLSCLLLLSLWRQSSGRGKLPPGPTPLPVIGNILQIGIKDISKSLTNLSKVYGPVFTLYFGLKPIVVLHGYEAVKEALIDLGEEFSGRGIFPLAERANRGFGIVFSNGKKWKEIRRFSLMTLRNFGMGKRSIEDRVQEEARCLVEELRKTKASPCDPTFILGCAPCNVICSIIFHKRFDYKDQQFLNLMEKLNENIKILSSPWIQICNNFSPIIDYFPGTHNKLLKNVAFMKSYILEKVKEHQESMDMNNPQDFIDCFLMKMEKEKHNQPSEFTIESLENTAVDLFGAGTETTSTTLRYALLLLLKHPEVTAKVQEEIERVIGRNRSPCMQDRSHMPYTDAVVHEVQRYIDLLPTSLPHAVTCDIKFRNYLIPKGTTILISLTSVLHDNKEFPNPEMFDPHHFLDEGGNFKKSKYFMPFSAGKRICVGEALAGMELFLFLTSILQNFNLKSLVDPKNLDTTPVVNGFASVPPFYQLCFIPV

[6] = Solubility in pH 7.4 PBS solution; format: physicochemical
Cytochrome P450 1A2 = target: T2, Cytochrome P450 1A2 (Homo sapiens, UniProt P05177); experiment: Inhibition of CYP1A2; format: ADME
T2 sequence (P05177 whole entry): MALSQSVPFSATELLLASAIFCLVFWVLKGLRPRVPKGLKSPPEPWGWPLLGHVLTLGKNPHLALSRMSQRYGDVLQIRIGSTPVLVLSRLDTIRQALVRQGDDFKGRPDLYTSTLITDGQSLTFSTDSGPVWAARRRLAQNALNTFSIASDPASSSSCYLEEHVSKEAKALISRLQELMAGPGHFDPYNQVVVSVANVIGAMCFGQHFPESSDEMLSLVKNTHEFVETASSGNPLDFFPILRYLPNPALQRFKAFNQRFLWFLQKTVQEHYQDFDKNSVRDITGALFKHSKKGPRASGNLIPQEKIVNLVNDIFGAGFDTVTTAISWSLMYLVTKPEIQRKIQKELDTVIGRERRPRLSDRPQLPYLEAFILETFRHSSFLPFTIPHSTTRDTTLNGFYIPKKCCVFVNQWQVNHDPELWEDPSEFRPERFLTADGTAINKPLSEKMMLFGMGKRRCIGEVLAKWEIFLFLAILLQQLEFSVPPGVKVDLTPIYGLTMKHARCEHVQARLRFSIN

Osteoclast = experiment: Inhibition of bone resorption in rabbit osteoclasts; format: functional, cell-based; settings: Oryctolagus cuniculus

Chain of Voltage-gated inwardly rectifying potassium channel KCNH2 (Q12809 whole entry): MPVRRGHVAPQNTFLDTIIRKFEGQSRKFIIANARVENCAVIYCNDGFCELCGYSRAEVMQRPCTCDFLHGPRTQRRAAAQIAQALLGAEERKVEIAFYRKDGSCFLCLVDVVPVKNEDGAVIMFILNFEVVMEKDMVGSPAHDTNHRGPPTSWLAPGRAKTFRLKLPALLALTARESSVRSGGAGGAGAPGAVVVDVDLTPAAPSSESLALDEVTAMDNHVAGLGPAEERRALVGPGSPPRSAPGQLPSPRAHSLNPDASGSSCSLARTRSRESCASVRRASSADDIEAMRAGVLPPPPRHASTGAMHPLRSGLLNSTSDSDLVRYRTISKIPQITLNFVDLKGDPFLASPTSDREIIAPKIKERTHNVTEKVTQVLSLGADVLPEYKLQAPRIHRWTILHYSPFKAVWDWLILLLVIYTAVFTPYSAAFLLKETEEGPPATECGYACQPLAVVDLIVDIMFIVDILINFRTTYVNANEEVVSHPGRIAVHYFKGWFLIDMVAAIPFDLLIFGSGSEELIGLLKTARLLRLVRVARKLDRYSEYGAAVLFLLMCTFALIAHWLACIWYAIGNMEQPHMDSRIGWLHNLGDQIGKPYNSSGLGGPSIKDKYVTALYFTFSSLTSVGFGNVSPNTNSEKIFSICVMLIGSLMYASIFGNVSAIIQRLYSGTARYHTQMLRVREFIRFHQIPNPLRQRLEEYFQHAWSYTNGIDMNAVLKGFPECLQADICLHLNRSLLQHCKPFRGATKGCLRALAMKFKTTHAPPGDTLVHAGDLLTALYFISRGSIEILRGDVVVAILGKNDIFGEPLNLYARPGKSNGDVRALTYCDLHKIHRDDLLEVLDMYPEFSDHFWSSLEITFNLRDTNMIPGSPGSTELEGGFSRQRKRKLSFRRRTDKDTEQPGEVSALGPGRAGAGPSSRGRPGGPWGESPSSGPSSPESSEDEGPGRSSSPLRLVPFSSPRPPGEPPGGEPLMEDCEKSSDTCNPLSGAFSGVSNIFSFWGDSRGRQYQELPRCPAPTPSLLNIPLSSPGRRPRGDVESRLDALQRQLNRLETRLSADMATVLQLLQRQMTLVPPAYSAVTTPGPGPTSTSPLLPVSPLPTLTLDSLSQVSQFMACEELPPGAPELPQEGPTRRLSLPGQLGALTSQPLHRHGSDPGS

| Compound | Ki [1] | IC50 (Cathepsin K) | other results |
| --- | --- | --- | --- |
| N#Cc1nc(CCCNC2(C(N)=O)CCC2)cc(-c2cccc(C(F)(F)F)c2)n1 | 2510 nM |  |  |
| N#Cc1nc(CCCNC2(C(N)=O)CC2)cc(-c2cccc(C(F)(F)F)c2)n1 | 1580 nM |  |  |
| N#Cc1nc(CCCNC2(C(N)=O)CCOCC2)cc(-c2cccc(C(F)(F)F)c2)n1 | > 10000 nM | 5 nM | half-life [2]: > 2.5 h |
| N#Cc1nc(CCCNCC(F)(F)F)cc(-c2cccc(C(F)(F)F)c2)n1 | 500 nM | 30 nM |  |
| N#Cc1nc(CCCNCC(N)=O)cc(-c2cccc(C(F)(F)F)c2)n1 | 3980 nM |  |  |
| CCCc1cc(-c2cc(C(F)(F)F)ccc2C(=O)N(C)C)nc(C#N)n1 |  | 427 nM |  |
| N#Cc1nc(CCCN2CCC(O)CC2)cc(-c2cccc(C(F)(F)F)c2)n1 | 1120 nM |  |  |
| N#Cc1nc(CCCNCC(=O)O)cc(-c2cccc(C(F)(F)F)c2)n1 | > 10000 nM |  |  |
| CNCCCc1cc(-c2cccc(C(F)(F)F)c2)nc(C#N)n1 |  | 6 nM |  |
| CC(C)(NCCCc1cc(-c2cccc(C(F)(F)F)c2)nc(C#N)n1)C(N)=O |  |  | IC50 (Procathepsin L): > 10000 nM; bioavailability [3]: 29%; IC50 (Cathepsin B): 2510 nM; bioavailability [4]: 29%; IC50 (Cathepsin S): 16 nM; bioavailability [5]: 57%; IC50 (Cytochrome P450 2C19): > 35000 nM; IC50 (Cytochrome P450 3A4): > 35000 nM; IC50 (Cytochrome P450 2C9): > 35000 nM; solubility [6]: 393 µg/mL (≈ 1000 µM); IC50 (Cytochrome P450 1A2): > 35000 nM |
| CCCc1cc(-c2cc(C(=O)N(C)CCN(C)C)cc(C(F)(F)F)c2)nc(C#N)n1 | 710 nM |  |  |
| CCCc1cc(-c2cc(C(=O)N(C)Cc3ccccc3)cc(C(F)(F)F)c2)nc(C#N)n1 |  | 9 nM |  |
| N#Cc1nc(CCCNCc2nnn[nH]2)cc(-c2cccc(C(F)(F)F)c2)n1 | > 10000 nM | 11 nM | IC50 (Osteoclast): 1640 nM |
| CCCc1cc(-c2cc(C(=O)N(C)C)cc(C(F)(F)F)c2)nc(C#N)n1 | > 10000 nM |  |  |
| N#Cc1nc(CCCN2CCOC[C@H]2C(N)=O)cc(-c2cccc(C(F)(F)F)c2)n1 | > 10000 nM | 13 nM | half-life [2]: > 2.5 h |
| CN1CCN(CCCc2cc(-c3cccc(C(F)(F)F)c3)nc(C#N)n2)CC1 |  | 10 nM |  |
| CCC(CC)NC(=O)CCc1cc(-c2cccc(C(F)(F)F)c2)nc(C#N)n1 |  | 389 nM |  |
| N#Cc1nc(CCCN2CCOCC2)cc(-c2cccc(C(F)(F)F)c2)n1 | 320 nM | 9 nM |  |
| N#Cc1nc(CCC(=O)O)cc(-c2cccc(C(F)(F)F)c2)n1 | > 10000 nM | 166 nM |  |
| CCCc1cc(-c2cc(C(=O)N(CCN(C)C)Cc3ccccc3)cc(C(F)(F)F)c2)nc(C#N)n1 | 120 nM |  |  |
| N#Cc1nc(CCCNc2ccccn2)cc(-c2cccc(C(F)(F)F)c2)n1 |  | 3 nM |  |
| COCCNCCCc1cc(-c2cccc(C(F)(F)F)c2)nc(C#N)n1 | 560 nM | 10 nM |  |
| N#Cc1nc(CCCN2CCCCC2)cc(-c2cccc(C(F)(F)F)c2)n1 | 160 nM |  | solubility [6]: 60 µg/mL (≈ 160 µM) |
